This is an account of results in ChEMBL document CHEMBL3608232, “Exploring the Existing Drug Space for Novel pTyr Mimetic and SHP2 Inhibitors” (ACS Med Chem Lett, 2015).

In test [1] the target is Receptor-type tyrosine-protein phosphatase gamma (Homo sapiens, UniProt P23470). As to the kind of experiment: Inhibition of phosphatase activity of human PTPgamma using pNPP as a substrate after 10 mins by spectrophotometer analysis.
The target of test [2] is T1, Tyrosine-protein phosphatase non-receptor type 22 (Homo sapiens, UniProt Q9Y2R2).
T1 sequence (Q9Y2R2 whole entry): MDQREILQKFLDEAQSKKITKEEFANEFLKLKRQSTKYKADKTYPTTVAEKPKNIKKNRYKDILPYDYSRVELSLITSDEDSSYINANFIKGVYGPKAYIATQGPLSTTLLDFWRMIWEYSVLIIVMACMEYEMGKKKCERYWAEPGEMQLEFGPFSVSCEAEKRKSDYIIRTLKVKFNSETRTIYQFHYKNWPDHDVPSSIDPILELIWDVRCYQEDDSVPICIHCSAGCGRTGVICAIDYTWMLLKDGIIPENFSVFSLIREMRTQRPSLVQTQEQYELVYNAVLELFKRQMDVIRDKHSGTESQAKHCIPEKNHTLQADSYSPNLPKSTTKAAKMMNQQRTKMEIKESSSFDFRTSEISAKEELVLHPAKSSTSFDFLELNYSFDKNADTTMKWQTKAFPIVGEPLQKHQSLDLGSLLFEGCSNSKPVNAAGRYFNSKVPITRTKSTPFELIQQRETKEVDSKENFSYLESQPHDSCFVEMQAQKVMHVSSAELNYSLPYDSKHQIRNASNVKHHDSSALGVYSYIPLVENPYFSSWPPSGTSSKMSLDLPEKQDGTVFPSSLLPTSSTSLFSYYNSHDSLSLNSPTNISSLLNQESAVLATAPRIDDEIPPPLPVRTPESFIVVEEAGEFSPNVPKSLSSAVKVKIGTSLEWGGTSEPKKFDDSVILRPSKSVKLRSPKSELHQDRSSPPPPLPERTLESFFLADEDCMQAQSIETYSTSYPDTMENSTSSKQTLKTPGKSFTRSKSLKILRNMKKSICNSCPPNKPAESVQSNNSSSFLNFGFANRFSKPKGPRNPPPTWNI
As to the kind of experiment: Inhibition of phosphatase activity of human LYP using pNPP as a substrate after 10 mins by spectrophotometer analysis.

The target of test [3] is Dual specificity protein phosphatase 3 (Homo sapiens, UniProt P51452). As to the kind of experiment: Inhibition of phosphatase activity of human VHR using pNPP as a substrate after 10 mins by spectrophotometer analysis.
Chain of Dual specificity protein phosphatase 3 (P51452 whole entry): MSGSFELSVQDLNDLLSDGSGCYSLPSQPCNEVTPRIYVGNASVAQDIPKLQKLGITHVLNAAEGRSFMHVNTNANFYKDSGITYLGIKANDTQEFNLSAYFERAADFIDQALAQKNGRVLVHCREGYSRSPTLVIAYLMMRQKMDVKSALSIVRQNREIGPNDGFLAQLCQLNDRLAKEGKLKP
For test [4], the target named is Receptor-type tyrosine-protein phosphatase F (Homo sapiens, UniProt P10586). As to the kind of experiment: Inhibition of phosphatase activity of human LAR using pNPP as a substrate after 10 mins by spectrophotometer analysis.
Chain of Receptor-type tyrosine-protein phosphatase F (P10586 whole entry): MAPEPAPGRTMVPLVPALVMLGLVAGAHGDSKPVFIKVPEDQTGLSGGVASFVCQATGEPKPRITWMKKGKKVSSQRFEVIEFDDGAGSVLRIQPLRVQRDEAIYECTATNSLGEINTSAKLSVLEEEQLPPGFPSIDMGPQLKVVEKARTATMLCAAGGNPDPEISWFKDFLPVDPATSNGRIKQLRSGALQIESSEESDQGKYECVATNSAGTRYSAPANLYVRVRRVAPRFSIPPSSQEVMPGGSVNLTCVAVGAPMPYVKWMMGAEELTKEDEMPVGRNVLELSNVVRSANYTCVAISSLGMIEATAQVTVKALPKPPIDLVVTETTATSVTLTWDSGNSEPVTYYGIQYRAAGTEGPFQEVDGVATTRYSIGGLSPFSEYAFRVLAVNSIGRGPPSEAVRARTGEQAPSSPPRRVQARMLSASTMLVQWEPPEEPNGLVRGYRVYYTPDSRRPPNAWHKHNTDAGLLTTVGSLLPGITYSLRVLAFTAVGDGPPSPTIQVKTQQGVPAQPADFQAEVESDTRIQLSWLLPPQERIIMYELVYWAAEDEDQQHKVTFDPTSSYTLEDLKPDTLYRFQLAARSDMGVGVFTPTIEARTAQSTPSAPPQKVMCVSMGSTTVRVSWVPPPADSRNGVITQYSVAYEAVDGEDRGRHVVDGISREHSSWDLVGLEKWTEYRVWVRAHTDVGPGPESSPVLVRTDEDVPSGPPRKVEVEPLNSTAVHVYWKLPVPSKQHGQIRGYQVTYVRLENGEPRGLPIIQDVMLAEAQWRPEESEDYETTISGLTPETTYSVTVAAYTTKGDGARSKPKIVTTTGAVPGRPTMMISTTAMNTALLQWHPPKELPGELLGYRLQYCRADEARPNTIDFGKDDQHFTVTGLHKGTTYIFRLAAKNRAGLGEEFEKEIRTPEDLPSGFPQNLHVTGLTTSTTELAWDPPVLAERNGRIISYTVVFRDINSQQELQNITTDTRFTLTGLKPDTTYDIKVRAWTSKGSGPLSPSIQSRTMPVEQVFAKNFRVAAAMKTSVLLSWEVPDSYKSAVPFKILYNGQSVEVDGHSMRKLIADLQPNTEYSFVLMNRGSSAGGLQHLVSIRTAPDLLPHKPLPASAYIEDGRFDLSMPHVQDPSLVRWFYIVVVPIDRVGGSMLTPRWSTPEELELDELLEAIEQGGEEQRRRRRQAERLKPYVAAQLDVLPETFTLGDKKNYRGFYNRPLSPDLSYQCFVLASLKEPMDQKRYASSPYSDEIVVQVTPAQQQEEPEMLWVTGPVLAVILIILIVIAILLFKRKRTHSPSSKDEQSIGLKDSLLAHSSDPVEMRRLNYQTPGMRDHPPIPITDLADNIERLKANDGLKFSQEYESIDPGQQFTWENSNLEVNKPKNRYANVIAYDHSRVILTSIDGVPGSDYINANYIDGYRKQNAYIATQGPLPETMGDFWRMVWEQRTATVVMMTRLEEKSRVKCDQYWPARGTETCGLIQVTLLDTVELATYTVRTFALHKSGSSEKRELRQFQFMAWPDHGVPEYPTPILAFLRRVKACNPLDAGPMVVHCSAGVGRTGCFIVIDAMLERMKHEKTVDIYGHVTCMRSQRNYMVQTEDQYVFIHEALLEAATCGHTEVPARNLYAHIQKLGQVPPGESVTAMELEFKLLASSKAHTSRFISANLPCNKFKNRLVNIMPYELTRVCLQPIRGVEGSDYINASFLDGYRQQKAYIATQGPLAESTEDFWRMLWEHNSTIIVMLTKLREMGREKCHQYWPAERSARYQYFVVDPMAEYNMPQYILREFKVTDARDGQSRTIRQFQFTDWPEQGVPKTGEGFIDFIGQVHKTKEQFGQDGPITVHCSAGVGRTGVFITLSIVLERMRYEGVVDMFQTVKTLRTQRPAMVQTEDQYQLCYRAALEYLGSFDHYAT
Test [5] deals with T2, Tyrosine-protein phosphatase non-receptor type 11 (Homo sapiens, UniProt Q06124).
T2 sequence (Q06124 whole entry): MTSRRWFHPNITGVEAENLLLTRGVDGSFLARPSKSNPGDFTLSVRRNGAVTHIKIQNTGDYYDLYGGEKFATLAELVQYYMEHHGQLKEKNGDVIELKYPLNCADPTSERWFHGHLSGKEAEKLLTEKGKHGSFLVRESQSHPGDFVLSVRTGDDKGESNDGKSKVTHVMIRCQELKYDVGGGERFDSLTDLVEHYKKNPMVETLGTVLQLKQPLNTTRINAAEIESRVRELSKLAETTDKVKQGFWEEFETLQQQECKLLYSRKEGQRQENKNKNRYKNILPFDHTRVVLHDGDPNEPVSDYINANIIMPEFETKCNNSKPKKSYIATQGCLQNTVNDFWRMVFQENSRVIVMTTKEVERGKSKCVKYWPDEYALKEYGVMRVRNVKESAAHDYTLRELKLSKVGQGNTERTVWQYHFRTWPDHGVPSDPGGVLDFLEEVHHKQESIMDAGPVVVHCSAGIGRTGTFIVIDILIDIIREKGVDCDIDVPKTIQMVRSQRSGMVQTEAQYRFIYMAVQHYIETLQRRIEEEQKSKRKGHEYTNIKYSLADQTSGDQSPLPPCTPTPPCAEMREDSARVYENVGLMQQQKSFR
As to the kind of experiment: Competitive inhibition of phosphatase activity of SHP2 (unknown origin) using pNPP as a substrate Lineweaver-Burk plot analysis. In a few lines: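 SHP2-catalysed hydrolysis of para-nitrophenyl phosphate measured with inhibitor at 0, 0.25, 0.5 and 0.75 μM. Inhibition mode assigned from a Lineweaver–Burk (double-reciprocal) plot.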

Test [6] has as its target T3, Tyrosine-protein phosphatase non-receptor type 11 (Homo sapiens) (UniProt Q06124).
T3 sequence (whole entry): T2 sequence (Q06124 whole entry)
As to the kind of experiment: Inhibition of SHP2 in human NCI-H1975 cells assessed as increase in EGF-induced paxillin phosphorylation at Y118 at 40 uM after 60 mins relative to control.

For test [7], the target named is T3, Tyrosine-protein phosphatase non-receptor type 11 (Homo sapiens). Description: Inhibition of SHP2 in human NCI-H1975 cells assessed as reduction of EGF-induced ERK1/2 activation at 40 uM after 60 mins relative to control. Format: cell-based. In a few lines:
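H1975 cells were stimulated with EGF and ERK1/2 and paxillin phosphorylation was assessed by immunoblot. Band intensities were quantified, and pERK1/2/total ERK1/2 or pPaxillin(Y118)/total paxillin ratios were normalized to the reference. Blots are representative of at least two independent experiments, with quantified values given as mean ± SD.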

In test [8] the test system is SK-BR-3. Description: Growth inhibition of human SKBR3 cells expressing ErbB2 in 3D matrigel after 5 days. The class given is functional, cell-based.

Chain of Receptor-type tyrosine-protein phosphatase gamma (P23470 whole entry): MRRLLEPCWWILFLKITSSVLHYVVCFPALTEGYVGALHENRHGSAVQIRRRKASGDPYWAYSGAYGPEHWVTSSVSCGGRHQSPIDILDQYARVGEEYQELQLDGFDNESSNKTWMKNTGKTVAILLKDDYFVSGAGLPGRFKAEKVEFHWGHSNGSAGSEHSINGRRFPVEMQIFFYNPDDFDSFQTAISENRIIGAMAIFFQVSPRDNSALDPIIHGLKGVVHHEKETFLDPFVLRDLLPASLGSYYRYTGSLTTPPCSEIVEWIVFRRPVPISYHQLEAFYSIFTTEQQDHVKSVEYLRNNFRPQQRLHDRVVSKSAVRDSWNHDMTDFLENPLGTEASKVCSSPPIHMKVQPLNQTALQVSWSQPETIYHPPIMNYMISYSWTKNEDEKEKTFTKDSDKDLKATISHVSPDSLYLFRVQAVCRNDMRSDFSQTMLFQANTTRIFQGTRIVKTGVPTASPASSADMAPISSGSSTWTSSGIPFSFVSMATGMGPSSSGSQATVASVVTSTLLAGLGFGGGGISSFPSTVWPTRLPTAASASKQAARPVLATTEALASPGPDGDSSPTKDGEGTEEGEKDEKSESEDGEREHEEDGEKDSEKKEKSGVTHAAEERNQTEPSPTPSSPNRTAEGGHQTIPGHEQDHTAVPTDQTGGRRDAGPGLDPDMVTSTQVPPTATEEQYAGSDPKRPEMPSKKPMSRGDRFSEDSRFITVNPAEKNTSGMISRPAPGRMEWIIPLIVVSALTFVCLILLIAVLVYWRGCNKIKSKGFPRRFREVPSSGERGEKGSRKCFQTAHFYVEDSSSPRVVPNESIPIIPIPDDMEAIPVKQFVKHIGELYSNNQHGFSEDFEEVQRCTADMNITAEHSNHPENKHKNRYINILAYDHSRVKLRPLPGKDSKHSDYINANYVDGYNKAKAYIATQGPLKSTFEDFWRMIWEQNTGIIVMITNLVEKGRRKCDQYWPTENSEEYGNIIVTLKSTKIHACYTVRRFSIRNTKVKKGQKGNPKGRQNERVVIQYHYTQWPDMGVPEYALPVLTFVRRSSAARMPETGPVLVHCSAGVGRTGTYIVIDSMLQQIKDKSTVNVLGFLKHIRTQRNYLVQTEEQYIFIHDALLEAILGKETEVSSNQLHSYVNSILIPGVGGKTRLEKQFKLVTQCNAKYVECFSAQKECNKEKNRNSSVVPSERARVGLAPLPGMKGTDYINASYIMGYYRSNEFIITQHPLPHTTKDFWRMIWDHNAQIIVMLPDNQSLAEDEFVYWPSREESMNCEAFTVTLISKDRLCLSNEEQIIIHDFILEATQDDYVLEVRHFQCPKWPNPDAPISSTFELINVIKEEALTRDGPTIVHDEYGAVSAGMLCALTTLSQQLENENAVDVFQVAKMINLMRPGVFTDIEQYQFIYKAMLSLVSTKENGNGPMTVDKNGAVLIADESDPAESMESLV

Turning to `O=C(Nc1ccc(NC(=O)C(c2ccccc2)S(=O)(=O)O)cc1)C(=O)Nc1ccc(-c2ccccc2)cc1` (configuration not stated), the IC50 in test [1], in test [2], in test [3] and in test [4] was greater than 50 µM in each case.

Regarding `O=C(Nc1ccc(I)cc1)C(=O)Nc1ccc(NC(=O)C(c2ccccc2)S(=O)(=O)O)cc1` (configuration not stated), the IC50 in test [1], in test [2], in test [3] and in test [4] was greater than 50 µM each time. In test [5], this molecule gave a Ki of 0.51 µM. The fold change (FC) in test [6] is 1.3; in test [7], 0.6. Moreover, the “growth inhibition (GI)” value in test [8] is “Dose-dependent effect”.
